Measurements: ChEMBL document CHEMBL1147884, “Further studies on the effect of lysine at the C-terminus of the Dmt-Tic opioid pharmacophore” (Bioorg Med Chem, 2007)
pIC50, pKi: −log10 of the molar value. Starred links: 1 amine or outer side, 2 acyl side, 3 side chain; linkers in the order of their positions; H or OH if unused. Non-standard residues stand in square brackets, D forms with d. Residues, ends and D or L forms follow the SMILES beside them. *: point of attachment. Dmt = Cc1cc(O)cc(C)c1C[C@H](N)C(=O)O; εLys = N[C@@H](CCCCN[*:1])C(=O)[*:2]; Tic = O=C(O)[C@@H]1Cc2ccccc2CN1; NHBn = c1ccc(CN*)cc1; NHPh = c1ccc(N*)cc1

Tests used:
Mu-type opioid receptor [1] = target: Mu-type opioid receptor (Rattus norvegicus, UniProt P33535); assay: Displacement of [3H]DAMGO 2 from mu opioid receptor in Sprague-Dawley rat brain P2 synaptosomal membrane
Outline: (§1)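 Competition binding at equilibrium, 2.5 h at 23 °C, on rat brain P2 synaptosomes preincubated to remove endogenous opioids, stored at -80 °C in buffered 20% glycerol. Five to eight peptide doses, duplicate assays, 3-5 independent preparations. Filtration on polyethylenimine-soaked (0.1%) glass fibre filters, three washes in ice-cold buffered BSA; Ki by Cheng-Prusoff, mean ± SE.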

[2] = target: Delta-type opioid receptor (Rattus norvegicus, UniProt P33533); assay: Displacement of [3H]deltorphin 2 from delta opioid receptor in Sprague-Dawley rat brain P2 synaptosomal membrane; outline: as §1
[3] = target: T1, Opioid receptors; mu & delta (Rattus norvegicus) (UniProt P33533+P33535); assay: Selectivity ratio of Ki for mu opioid receptor to Ki for delta opioid receptor; format: protein assay
Mu-type opioid receptor [4] = target: Mu-type opioid receptor (Cavia porcellus, UniProt P97266); assay: Agonist activity at mu opioid receptor in Hartley guinea pig ileum assessed as inhibition of electrically-stimulated contraction; format: functional, tissue-based
Outline: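 Myenteric plexus-longitudinal muscle strips (2-3 cm) from small intestine of male Hartley guinea pigs in organ bath, physiological buffer pH 7.5. Inhibition of electrically evoked contraction; IC50 (nM) from dose-response curves, mean ± SE of five or six separate tissue assays; endomorphin-2 as internal standard.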

[5] = target: Delta-type opioid receptor (Mus musculus, UniProt P32300); assay: Antagonist activity at delta opioid receptor in mouse vas deferens assessed as inhibition of electrically-stimulated contraction; format: functional, tissue-based; details: read-out: pA2 (converted)
Outline: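 Single mouse vas deferens in organ bath, balanced salt physiological buffer pH 7.5, electrically stimulated. Antagonism measured against δ-agonist deltorphin II; pA2 derived by Schild plot (method of Kosterlitz and Watt).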

[6] = target: T1, Opioid receptors; mu & delta (Rattus norvegicus); assay: Selectivity ratio of Ki for rat delta opioid receptor to Ki for rat mu opioid receptor; format: protein assay

Sequence of Delta-type opioid receptor (Rattus norvegicus, UniProt P33533) (P33533 whole entry): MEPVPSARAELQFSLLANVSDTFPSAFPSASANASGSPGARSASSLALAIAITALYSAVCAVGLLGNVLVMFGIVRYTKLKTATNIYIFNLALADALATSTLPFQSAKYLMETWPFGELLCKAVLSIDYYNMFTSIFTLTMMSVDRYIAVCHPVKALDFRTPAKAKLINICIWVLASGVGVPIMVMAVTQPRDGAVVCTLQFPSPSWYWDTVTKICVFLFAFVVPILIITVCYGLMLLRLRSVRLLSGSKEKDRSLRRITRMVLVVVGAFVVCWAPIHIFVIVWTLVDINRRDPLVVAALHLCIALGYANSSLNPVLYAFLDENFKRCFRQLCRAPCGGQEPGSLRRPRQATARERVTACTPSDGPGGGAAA
T1 sequence (P33533 whole entry, looked up): as the sequence (P33533 whole entry) above
T1 sequence (P33535 whole entry, looked up): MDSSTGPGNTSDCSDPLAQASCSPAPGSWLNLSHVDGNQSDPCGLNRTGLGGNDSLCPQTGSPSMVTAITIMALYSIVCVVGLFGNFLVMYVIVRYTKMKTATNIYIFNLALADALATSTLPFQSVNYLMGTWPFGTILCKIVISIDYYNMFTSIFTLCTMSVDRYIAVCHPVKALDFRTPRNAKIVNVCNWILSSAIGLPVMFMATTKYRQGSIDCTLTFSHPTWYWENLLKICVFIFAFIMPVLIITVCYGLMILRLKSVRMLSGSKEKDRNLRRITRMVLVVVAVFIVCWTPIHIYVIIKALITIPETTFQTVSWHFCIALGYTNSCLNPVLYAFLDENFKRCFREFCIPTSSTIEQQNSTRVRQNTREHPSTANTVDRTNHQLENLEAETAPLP
Sequence of Mu-type opioid receptor (Rattus norvegicus, UniProt P33535) (P33535 whole entry): as the sequence (P33535 whole entry, looked up) above
Sequence of Delta-type opioid receptor (Mus musculus, UniProt P32300) (P32300 whole entry): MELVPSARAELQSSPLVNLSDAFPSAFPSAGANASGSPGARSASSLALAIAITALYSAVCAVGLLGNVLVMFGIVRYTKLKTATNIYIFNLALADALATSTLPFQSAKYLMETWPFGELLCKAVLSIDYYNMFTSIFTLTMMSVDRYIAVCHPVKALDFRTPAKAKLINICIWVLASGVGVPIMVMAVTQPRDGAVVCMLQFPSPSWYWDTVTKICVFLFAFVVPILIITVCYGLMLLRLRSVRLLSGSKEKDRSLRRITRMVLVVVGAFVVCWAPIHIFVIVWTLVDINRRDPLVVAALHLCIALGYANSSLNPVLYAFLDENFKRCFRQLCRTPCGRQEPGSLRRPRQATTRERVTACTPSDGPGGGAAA
Sequence of Mu-type opioid receptor (Cavia porcellus, UniProt P97266) (P97266 whole entry): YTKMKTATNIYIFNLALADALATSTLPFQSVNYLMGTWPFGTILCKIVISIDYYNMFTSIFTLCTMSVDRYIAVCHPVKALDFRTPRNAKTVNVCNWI

Compound	pKi (Mu-type opioid receptor [1])	pKi [2]	Ratio Ki [3]	pIC50 (Mu-type opioid receptor [4])	Kb [5]	Ratio Ki [6]
Cc1cc(O)cc(C)c1C[C@H](N)C(=O)N1Cc2ccccc2C[C@H]1C(=O)NCCCC[C@H](NC(=O)OCc1ccccc1)C(=O)NCc1ccccc1	8.50	9.28	5.9	5.84	5.37 nM	
Cc1cc(O)cc(C)c1C[C@H](N)C(=O)N1Cc2ccccc2C[C@H]1C(=O)NCCCC[C@H](N)c1nc2ccccc2[nH]1	8.99	8.58		6.36	8.13 nM	2.6
Cc1cc(O)cc(C)c1C[C@H](N)C(=O)N1Cc2ccccc2C[C@H]1C(=O)NCCCC[C@H](NC(=O)OCc1ccccc1)C(=O)Nc1ccccc1	8.57	9.33	5.7	6.15	5.89 nM	
Cc1cc(O)cc(C)c1C[C@H](N)C(=O)N1Cc2ccccc2C[C@H]1C(=O)NCCCC[C@H](NC(=O)OCc1ccccc1)c1nc2ccccc2[nH]1	8.56	9.07	3.2	6.21	15.1 nM	
Cc1cc(O)cc(C)c1C[C@H](N)C(=O)N1Cc2ccccc2C[C@H]1C(=O)NCCCC[C@H](N)C(=O)Nc1ccccc1 (H-[Dmt]-[Tic]-[εLys]-NHPh)	9.05	8.69		6.29	12 nM	2.3
CC(=O)N[C@@H](CCCCNC(=O)[C@@H]1Cc2ccccc2CN1C(=O)[C@@H](N)Cc1c(C)cc(O)cc1C)C(=O)Nc1ccccc1	8.59	9.66	11.7	6.31	6.61 nM	
CC(=O)N[C@@H](CCCCNC(=O)[C@@H]1Cc2ccccc2CN1C(=O)[C@@H](N)Cc1c(C)cc(O)cc1C)C(=O)NCc1ccccc1	8.46	9.68	16.3	5.70	8.51 nM	
Cc1cc(O)cc(C)c1C[C@H](N)C(=O)N1Cc2ccccc2C[C@H]1C(=O)NCCCC[C@H](N)C(=O)NCc1ccccc1 (H-[Dmt]-[Tic]-[εLys]-NHBn)	9.22	9.00		6.26	15.5 nM	1.7
CC(=O)N[C@@H](CCCCNC(=O)[C@@H]1Cc2ccccc2CN1C(=O)[C@@H](N)Cc1c(C)cc(O)cc1C)c1nc2ccccc2[nH]1	9.00	9.68	4.7	6.21	7.59 nM	
